In ChEMBL document CHEMBL3244396, “Synthesis and antileukemic activity of 5-substituted 2,3-dihydro-6,7-bis(hydroxymethyl)-1H-pyrrolizine diesters” (J Med Chem, 1977):

Assays:
L1210 [1] = test: Antileukemic activity against mouse L1210 cells allografted in female BDF1 mouse assessed as host mean survival time at 200 mg/kg, ip administered daily for 9 days as Klucel suspension starting 24 hrs after tumor inoculation relative to control; type: functional; conditions: route intraperitoneal
Summary of the method: (§1)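 L1210 leukemia given as an ascitic fluid cell inoculum, ip, to mice of the strain and sex in each line. Test material was given ip for nine daily doses starting 24 h after inoculation, in a Klucel (hydroxypropylcellulose) suspension. Read-out is mean survival time as %T/C versus controls, with >125 taken as significant.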

L1210 [2] = test: Antileukemic activity against mouse L1210 cells allografted in female BDF1 mouse assessed as change in body weight at 100 mg/kg, ip administered daily for 9 days as Klucel suspension starting 24 hrs after tumor inoculation; type: functional; conditions: route intraperitoneal
Summary of the method: (§2)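 Ascitic fluid carrying L1210 cells was inoculated ip. Compound was given ip as a Klucel (hydroxypropylcellulose) suspension in nine daily doses, starting 24 h after inoculation. Body-weight difference (treated minus control) was recorded on day 5. Survival was scored as %T/C of mean survival time.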

Mus musculus [3] = test: Toxicity in female CDF1 mouse allografted with mouse P388 cells assessed as animal survival at 400 mg/kg, ip administered daily for 9 days as saline with Tween-80 solution starting 24 hrs after tumor inoculation; type: organism-based; set-up: dose 400 mg/kg, route intraperitoneal; conditions: in vivo
Summary of the method: (§3)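 P-388 leukemia ascitic fluid implanted ip. Compound dosed ip in saline with Tween-80 vehicle, once daily for nine doses from 24 h after tumor inoculation. Acute toxicity scored as toxicity-day survivors per group. Survival was followed up to 30 days, with 30-day survival counted as "cure". Follows NCI screening protocols.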

P388 [4] = test: Antitumor activity against mouse P388 cells allografted in female CDF1 mouse assessed as change in body weight at 200 mg/kg, ip administered daily for 9 days as saline with Tween-80 solution starting 24 hrs after tumor inoculation; type: functional; conditions: route intraperitoneal
Summary of the method: (§4)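 Ascitic fluid carrying P388 cells was inoculated ip. Compound was given ip in nine daily doses, starting 24 h after inoculation, in Klucel (hydroxypropylcellulose) suspension or in saline with Tween-80. Body-weight difference (treated minus control) was recorded on day 5. Survival was scored as %T/C of median survival time, and 30-day survival counted as cure.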

P388 [5] = test: Antitumor activity against mouse P388 cells allografted in female CDF1 mouse assessed as disease cures by measuring 30-days host survival at 400 mg/kg, ip administered daily for 9 days as saline with Tween-80 solution starting 24 hrs after tumor inoculation relative to control; type: functional; conditions: route intraperitoneal
Summary of the method: (§5)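 P388 ascitic cell inoculum given ip to CDF1 mice of the sex in each line. Nine daily ip doses in saline with Tween-80 as vehicle, starting 24 h after inoculation. Median survival time expressed as %T/C (>125 significant); "cure" defined as 30-day survival.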

P388 [6] = test: Antitumor activity against mouse P388 cells allografted in female CDF1 mouse assessed as disease cures by measuring 30-days host survival at 200 mg/kg, ip administered daily for 9 days as saline with Tween-80 solution starting 24 hrs after tumor inoculation relative to control; type: functional; conditions: route intraperitoneal; summary of the method: as §5
Mus musculus [7] = test: Toxicity in female CDF1 mouse allografted with mouse P388 cells assessed as animal survival at 200 mg/kg, ip administered daily for 9 days as saline with Tween-80 solution starting 24 hrs after tumor inoculation; type: organism-based; set-up: dose 200 mg/kg, route intraperitoneal; conditions: in vivo; summary of the method: as §3
P388 [8] = test: Antitumor activity against mouse P388 cells allografted in female CDF1 mouse assessed as change in body weight at 400 mg/kg, ip administered daily for 9 days as saline with Tween-80 solution starting 24 hrs after tumor inoculation; type: functional; conditions: route intraperitoneal; summary of the method: as §4
P388 [9] = test: Antitumor activity against mouse P388 cells allografted in female CDF1 mouse assessed as disease cures by measuring 30-days host survival at 100 mg/kg, ip administered daily for 9 days as saline with Tween-80 solution starting 24 hrs after tumor inoculation relative to control; type: functional; conditions: route intraperitoneal; summary of the method: as §5
Mus musculus [10] = test: Toxicity in female BDF1 mouse allografted with mouse L1210 cells assessed as animal survival at 200 mg/kg, ip administered daily for 9 days as Klucel suspension starting 24 hrs after tumor inoculation measured on fifth day; type: organism-based; set-up: dose 200 mg/kg, route intraperitoneal; conditions: in vivo
Summary of the method: (§6)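 L1210 leukemia passaged as ascitic fluid and inoculated ip. Test agent given ip as a Klucel (hydroxypropylcellulose) suspension, nine daily doses starting 24 h after tumor inoculation. Acute toxicity read as toxicity-day survivors per group (out of 6), recorded on day 5. Animal weight difference T − C was also recorded. Follows NCI screening protocols.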

Mus musculus [11] = test: Toxicity in female BDF1 mouse allografted with mouse L1210 cells assessed as animal survival at 50 mg/kg, ip administered daily for 9 days as Klucel suspension starting 24 hrs after tumor inoculation measured on fifth day; type: organism-based; set-up: dose 50 mg/kg, route intraperitoneal; conditions: in vivo; summary of the method: as §6
Mus musculus [12] = test: Toxicity in female BDF1 mouse allografted with mouse L1210 cells assessed as animal survival at 100 mg/kg, ip administered daily for 9 days as Klucel suspension starting 24 hrs after tumor inoculation measured on fifth day; type: organism-based; set-up: dose 100 mg/kg, route intraperitoneal; conditions: in vivo
Summary of the method: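 Female BDF1 mice bearing ip ascitic L1210 inoculum got nine daily ip doses in a Klucel suspension, starting 24 h after tumor inoculation. Toxicity was scored as toxicity-day survivors out of the group, recorded on the fifth day. Animal weight difference (T − C) was also tabulated.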

P388 [13] = test: Antitumor activity against mouse P388 cells allografted in female CDF1 mouse assessed as change in body weight at 100 mg/kg, ip administered daily for 9 days as saline with Tween-80 solution starting 24 hrs after tumor inoculation; type: functional; conditions: route intraperitoneal; summary of the method: as §4
L1210 [14] = test: Antileukemic activity against mouse L1210 cells allografted in female BDF1 mouse assessed as host mean survival time at 50 mg/kg, ip administered daily for 9 days as Klucel suspension starting 24 hrs after tumor inoculation relative to control; type: functional; conditions: route intraperitoneal; summary of the method: as §1
L1210 [15] = test: Antileukemic activity against mouse L1210 cells allografted in female BDF1 mouse assessed as host mean survival time at 100 mg/kg, ip administered daily for 9 days as Klucel suspension starting 24 hrs after tumor inoculation relative to control; type: functional; conditions: route intraperitoneal; summary of the method: as §1
L1210 [16] = test: Antileukemic activity against mouse L1210 cells allografted in female BDF1 mouse assessed as change in body weight at 200 mg/kg, ip administered daily for 9 days as Klucel suspension starting 24 hrs after tumor inoculation; type: functional; conditions: route intraperitoneal; summary of the method: as §2
Mus musculus [17] = test: Toxicity in female CDF1 mouse allografted with mouse P388 cells assessed as animal survival at 100 mg/kg, ip administered daily for 9 days as saline with Tween-80 solution starting 24 hrs after tumor inoculation; type: organism-based; set-up: dose 100 mg/kg, route intraperitoneal; conditions: in vivo; summary of the method: as §3
L1210 [18] = test: Antileukemic activity against mouse L1210 cells allografted in female BDF1 mouse assessed as change in body weight at 50 mg/kg, ip administered daily for 9 days as Klucel suspension starting 24 hrs after tumor inoculation; type: functional; conditions: route intraperitoneal; summary of the method: as §2

## COC(=O)c1c(C(=O)OC)c(-c2ccc(Cl)c(Cl)c2)n2c1CCC2
L1210 [1]
  T/C: 98%
L1210 [2]
  Activity: 3.4 g
Mus musculus [3]
  Activity: Non-toxic
P388 [4]
  Activity: 0.2 g
P388 [5]
  T/C: 88%
P388 [6]
  T/C: 89%
Mus musculus [7]
  Activity: Non-toxic
P388 [8]
  Activity: -0.2 g
P388 [9]
  T/C: 87%
Mus musculus [10]
  Activity: Non-toxic
Mus musculus [11]
  Activity: Non-toxic
Mus musculus [12]
  Activity: Non-toxic
P388 [13]
  Activity: 0.2 g
L1210 [14]
  T/C: 91%
L1210 [15]
  T/C: 88%
L1210 [16]
  Activity: 1.1 g
Mus musculus [17]
  Activity: Non-toxic
L1210 [18]
  Activity: 2.8 g
